Source: ChEMBL document CHEMBL5357040, “Synthesis and migrastatic activity of cytochalasin analogues lacking a macrocyclic moiety” (RSC Med Chem, 2024)
The source made the active and inactive calls. The calls are words filed in the database; no cut-off is given here.

How the values were obtained:
BLM = experiment: Migrastatic activity against human BLM cells assessed as decrease in cell migration at 10 uM incubated for 24 hrs by spheroid invasion assay; format: functional, cell-based
Outline: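 BLM spheroids formed over 2 days, embedded singly in 1.5 mg mL⁻¹ rat-tail type I collagen (1× DMEM, 1% FBS), polymerized at 37 °C, overlaid with medium; 10 μM treatment. Imaged at 0 and 24 h; invasiveness as spheroid area increase. Three independent experiments, ≥8 spheroids each; one-way ANOVA.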

[1] = Inhibition of actin (unknown origin) polymerization at 10 uM by spectrophotometer analysis; details: Homo sapiens
Outline: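 Pyrene-labelled actin (0.4 mg mL⁻¹) in G-buffer with compound at 10 μM or DMSO control; polymerization started with 10× actin polymerization buffer. Fluorescence (ex 360 nm, em 420 nm) followed over time until plateau.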

HT-1080 [2] = experiment: Inhibition of actin in human HT-1080 cells assessed as effect on actin cytoskeleton at 10 uM incubated for 2 mins by fluorescence microscopic analysis; format: cell-based
Outline: (§1)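 HT1080 cells on glass-bottom plates stained with SPY650-FastAct; untreated cells imaged every 20 s for 15 min, then compound (10 or 50 μM) added to same well and recorded 15 min at 20 s/frame by fluorescence time-lapse; actin cytoskeleton and morphology assessed from video.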

HT-1080 [3] = experiment: Inhibition of actin in human HT-1080 cells assessed as effect on actin cytoskeleton at 10 uM incubated for 5 mins by fluorescence microscopic analysis; format: cell-based; outline: as §1
HT-1080 [4] = experiment: Effect on cell morphology in human HT-1080 cells at 50 uM incubated for 5 mins by fluorescence microscopic analysis; format: functional, cell-based; outline: as §1

Structure (SMILES)	Activity (BLM)	inhibition [1]	inhibition (HT-1080 [2])	inhibition (HT-1080 [3])	Activity (HT-1080 [4])
CC1=C[C@H](CCOCCc2ccccc2)[C@]2(CO)C(=O)N[C@@H](Cc3ccccc3)[C@@H]2[C@@H]1C	Active	Active			
C=C1[C@@H](C)[C@H]2[C@H](Cc3ccccc3)NC(=O)[C@]23[C@H](OC(C)=O)/C=C/[C@@](C)(O)C(=O)[C@@H](C)C/C=C/[C@H]3[C@@H]1O	inactive		Active		
C=C1[C@@H](C)[C@H]2[C@H](Cc3ccccc3)NC(=O)[C@]23OC(=O)/C=C/[C@H](O)CCC[C@@H](C)C/C=C/[C@H]3[C@@H]1O	inactive		Active		
COC(=O)[C@@]12C(=O)N[C@@H](Cc3ccccc3)[C@@H]1[C@H](C)C(C)=C[C@@H]2CCCOCc1ccccc1	Active	Active			
COC(=O)[C@@]12C(=O)N[C@@H](Cc3ccccc3)[C@@H]1[C@H](C)[C@@](C)(Cl)[C@H](O)[C@@H]2CCOCCc1ccccc1		Active			
C=C1[C@@H](C)[C@H]2[C@H](Cc3ccccc3)NC(=O)[C@@]2(C(=O)OC)[C@@H](CCOCCc2ccccc2)[C@@H]1O	Active	Active	inactive	Active	Active
